# Published values gathered from unrelated publications.
# Melanocortin receptor 3: Melanocortin receptor 3 (Mus musculus, UniProt P33033)
# ADORA2B: Adenosine receptor A2b (ADORA2B, Homo sapiens, UniProt P29275)
# TEC: Tyrosine-protein kinase Tec (TEC, Homo sapiens, UniProt P42680)
# PBRM1 bromodomain: Protein polybromo-1, bromodomain (PBRM1, Homo sapiens, UniProt Q86U86)
SMILES,target,assay,setting,endpoint,value
CCCCCCCCCCCCC/C=C/[C@@H](O)[C@@H](N)COP(=O)(O)O,"Potassium channel subfamily K member 2 (KCNK2, Homo sapiens, UniProt O95069)","binding, BRET",,Kd,> 500 µM
N=C(N)NCCC[C@H](N)C(=O)N[C@@H](Cc1ccccc1)C(=O)NCC(=O)O,Melanocortin receptor 3,"reporter gene, agonist",,EC50,> 100 µM
C=CN1CCCn2c1nc1c2c(=O)n(C)c(=O)n1C,ADORA2B,"ligand displacement, radioligand",cell membranes,Ki,> 10 µM
N[C@@H](CCC(=O)O)C(=O)O,"Metabotropic glutamate receptor 8 (Grm8, Rattus norvegicus, UniProt P70579)","calcium signal, agonist",,EC50,0.77 µM
CCCCCCN1CCCn2c1nc1c2c(=O)n(C)c(=O)n1C,ADORA2B,"ligand displacement, radioligand",cell membranes,Ki,> 10 µM
CC#CC(=O)N1CC[C@@H](n2cc(-c3ccc(Oc4c(F)cccc4F)cc3)c3c(N)n[nH]c(=O)c32)C1,TEC,"binding, competition with immobilised ligand",,Kd,0.004 µM
CCNC(=O)[C@H]1O[C@@H](n2cnc3c(N)nc(NN=C[C@H]4CCC=CO4)nc32)[C@H](O)[C@@H]1O,ADORA2B,"GTPγS binding, agonist",cell membranes,EC50,13.2 µM
CCN1CCCn2c1nc1c2c(=O)n(C)c(=O)n1C,ADORA2B,"ligand displacement, radioligand",cell membranes,Ki,> 10 µM
COc1cc(Nc2ncc3c(n2)-c2ccc(Cl)cc2C(c2c(F)cccc2OC)=NC3)ccc1C(=O)O,TEC,binding,lysate,Kd,9.86 µM
CC(=O)N[C@H](C(=O)N1C[C@H](O)C[C@H]1C(=O)NCc1ccc(-c2scnc2C)cc1)C(C)(C)SCCCCCCNC(=O)C[C@@H]1N=C(c2ccc(Cl)cc2)c2c(sc(C)c2C)-n2c(C)nnc21,"Bromodomain-containing protein 2, BD1 (BRD2, Homo sapiens, UniProt P25440)","binding, ITC",,Kd,0.111 µM
N=C(N)NCCC[C@H](NC(=O)[C@H](CC(=O)O)NC(=O)[C@H](Cc1c[nH]c2ccccc12)NC(=O)[C@H](CCCNC(=N)N)NC(=O)[C@@H](N)Cc1ccccc1)C(=O)N[C@@H](Cc1ccccc1)C(=O)NCC(=O)O,Melanocortin receptor 3,"reporter gene, agonist",,EC50,> 100 µM
CCCCCC(C)N1CCCn2c1nc1c2c(=O)n(C)c(=O)n1C (stereo not shown),ADORA2B,"ligand displacement, radioligand",cell membranes,Ki,> 10 µM
CCCCN1CCC(COC(=O)c2ccc(N)c(OCF)c2)CC1,"Beta-3 adrenergic receptor (ADRB3, Homo sapiens, UniProt P13945)","cell-free assay, radioligand",,Ki,> 10 µM
N=C(N)NCCC[C@H](NC(=O)[C@H](CC(=O)O)NC(=O)[C@H](Cc1c[nH]c2ccccc12)NC(=O)[C@H](CCCNC(=N)N)NC(=O)[C@@H](N)Cc1ccccc1)C(=O)N[C@@H](Cc1ccccc1)C(=O)O,Melanocortin receptor 3,"reporter gene, agonist",,EC50,20.4 µM
CC(C)CC(C)N1CCCn2c1nc1c2c(=O)n(C)c(=O)n1C (stereo not shown),ADORA2B,"ligand displacement, radioligand",cell membranes,Ki,> 10 µM
CSCC[C@H](N)C(=O)NCC(=O)N[C@@H](Cc1c[nH]cn1)C(=O)N[C@@H](Cc1ccccc1)C(=O)N[C@@H](CCCNC(=N)N)C(=O)N[C@@H](Cc1c[nH]c2ccccc12)C(=O)N[C@@H](CC(=O)O)C(=O)N[C@@H](CCCNC(=N)N)C(=O)N[C@@H](Cc1ccccc1)C(=O)NCC(=O)O,Melanocortin receptor 3,"reporter gene, agonist",,EC50,0.26 µM
CNC(=O)COc1cc2cc(Nc3nc(N4CCC(C(=O)NCCCCCCCNC(=O)C[C@@H]5N=C(c6ccc(Cl)cc6)c6c(sc(C)c6C)-n6c(C)nnc65)CC4)ncc3Cl)cc(OC)c2n(C)c1=O,"B-cell lymphoma 6 protein (BCL6, Homo sapiens, UniProt P41182, C67R/C84N/C8Q)","binding, ITC",,Kd,> 1000 µM
Cc1ncsc1-c1ccc(CNC(=O)[C@@H]2C[C@@H](O)CN2C(=O)[C@@H](NC(=O)C2(F)CC2)C(C)(C)C)c(OCCOc2ccc(CN3CCN(c4cc(-c5ccccc5O)nnc4N)CC3)cc2)c1,PBRM1 bromodomain,"binding, SPR",,Kd,0.83 µM
CN1CCCn2c1nc1c2c(=O)n(C)c(=O)n1C,ADORA2B,"ligand displacement, radioligand",cell membranes,Ki,> 10 µM
CCCCN1CCC(COC(=O)c2ccc(N)c(OC)c2)CC1,"5-hydroxytryptamine receptor 4 (HTR4, Homo sapiens, UniProt Q13639)","ligand displacement, radioligand",,Ki,0.0011 µM
N=C(N)NCCC[C@H](NC(=O)[C@H](CC(=O)O)NC(=O)[C@H](Cc1c[nH]c2ccccc12)NC(=O)[C@H](CCCNC(=N)N)NC(=O)[C@H](Cc1ccccc1)NC(=O)[C@@H](N)Cc1c[nH]cn1)C(=O)N[C@@H](Cc1ccccc1)C(=O)O,Melanocortin receptor 3,"reporter gene, agonist",,EC50,6.6 µM
Cc1[nH]c2ccccc2c1CCNC(=O)c1ccc(N(C)C)cc1,"Prostaglandin E2 receptor EP2 subtype (PTGER2, Homo sapiens, UniProt P43116)","cAMP, antagonist, TR-FRET",,Kb,~0.01 µM
N=C(N)NCCC[C@H](NC(=O)[C@H](CC(=O)O)NC(=O)[C@H](Cc1c[nH]c2ccccc12)NC(=O)[C@H](CCCNC(=N)N)NC(=O)[C@H](Cc1ccccc1)NC(=O)[C@H](Cc1c[nH]cn1)NC(=O)CN)C(=O)N[C@@H](Cc1ccccc1)C(=O)NCC(=O)O,Melanocortin receptor 3,"reporter gene, agonist",,EC50,0.76 µM
C[N+]1(C)CCC(OC(=O)C(c2ccccc2)c2ccccc2)CC1,"Muscarinic acetylcholine receptor M1 (CHRM1, Homo sapiens, UniProt P11229)","ligand displacement, radioligand",,IC50,0.00364 µM
CSCC[C@H](NC(=O)[C@@H](NC(=O)[C@@H](N)Cc1ccc(O)cc1)C(C)C)C(=O)NCC(=O)N[C@@H](Cc1c[nH]cn1)C(=O)N[C@@H](Cc1ccccc1)C(=O)N[C@@H](CCCNC(=N)N)C(=O)N[C@@H](Cc1c[nH]c2ccccc12)C(=O)N[C@@H](CC(=O)O)C(=O)N[C@@H](CCCNC(=N)N)C(=O)O,Melanocortin receptor 3,"reporter gene, agonist",,EC50,0.036 µM
Cc1ncsc1-c1ccc(CNC(=O)[C@@H]2C[C@H](O)CN2C(=O)[C@@H](NC(=O)C2(F)CC2)C(C)(C)C)c(OCCc2ccc(CN3CCN(c4cc(-c5ccccc5O)nnc4N)CC3)cc2)c1,PBRM1 bromodomain,"binding, SPR",,Kd,1.2 µM
CCCN1CCCn2c1nc1c2c(=O)n(C)c(=O)n1C,ADORA2B,"ligand displacement, radioligand",cell membranes,Ki,> 10 µM
CSCC[C@H](NC(=O)[C@@H](N)Cc1ccc(O)cc1)C(=O)N[C@@H](Cc1c[nH]cn1)C(=O)N[C@@H](Cc1ccccc1)C(=O)N[C@@H](CCCNC(=N)N)C(=O)N[C@@H](Cc1c[nH]c2ccccc12)C(=O)N[C@@H](Cc1ccccc1)C(=O)O,Melanocortin receptor 3,"reporter gene, agonist",,EC50,10.4 µM
